# Shown are actives, neighbours in structure and some others; about 3.7% of the full set was active somewhere.
# NPY1 pot ag = NPY-Y1 receptor potentiators or agonists, primary screen, cell-based | Neuropeptide Y receptor type 1 (Homo sapiens), P25929 | NPY-Y1 expressing cells, potentiator/agonist activation | activation, % at 3.6 µM | 0.37% of 220,000 active; in the data active means activation above about 33%, passing the limit was not always enough;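 further: cells stimulated with NPY at EC10 then isoproterenol at EC100; 0% = low agonist plus stimulus and 100% = saturating agonist plus stimulus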
# Target sequence (P25929 whole entry, looked up): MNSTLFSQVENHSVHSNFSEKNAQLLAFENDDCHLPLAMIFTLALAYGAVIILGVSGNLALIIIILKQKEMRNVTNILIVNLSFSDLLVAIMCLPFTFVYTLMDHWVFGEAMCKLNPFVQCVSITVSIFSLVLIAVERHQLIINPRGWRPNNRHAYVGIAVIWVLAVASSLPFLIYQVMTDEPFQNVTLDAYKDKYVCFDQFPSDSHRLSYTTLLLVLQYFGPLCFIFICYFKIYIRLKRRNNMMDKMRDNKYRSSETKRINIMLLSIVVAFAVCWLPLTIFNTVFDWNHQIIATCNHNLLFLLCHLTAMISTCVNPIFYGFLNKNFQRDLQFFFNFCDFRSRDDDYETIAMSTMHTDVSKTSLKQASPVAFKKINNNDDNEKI
# NPY-Y2 antag = NPY-Y2 receptor antagonists, primary screen, cell-based; Neuropeptide Y receptor type 2 (Homo sapiens), P49146; NPY-Y2 expressing cells, antagonist mode; inhibition, % at 2.7 µM; 0.99% of 140,000 active; in the data active means inhibition above about 17%;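 further: 0% = vehicle with agonist challenge and 100% = reference antagonist with challenge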
# Target sequence (P49146 whole entry, looked up): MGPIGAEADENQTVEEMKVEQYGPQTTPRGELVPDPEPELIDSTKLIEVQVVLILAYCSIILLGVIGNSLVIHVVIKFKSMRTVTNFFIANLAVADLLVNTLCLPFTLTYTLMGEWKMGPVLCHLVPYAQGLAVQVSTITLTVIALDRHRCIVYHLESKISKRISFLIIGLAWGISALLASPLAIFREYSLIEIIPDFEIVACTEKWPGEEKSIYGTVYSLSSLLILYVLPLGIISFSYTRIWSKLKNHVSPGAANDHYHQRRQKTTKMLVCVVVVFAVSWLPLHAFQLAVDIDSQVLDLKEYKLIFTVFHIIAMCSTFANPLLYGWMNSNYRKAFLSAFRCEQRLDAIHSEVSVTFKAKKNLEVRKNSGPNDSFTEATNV
# NPY2 pot ag = NPY-Y2 potentiators or agonists, primary screen, cell-based; activation, % at 3.6 µM; 0.45% of 220,000 active; cells expressing NPY-Y2, potentiator/agonist read-out; AID 1359, 2008; in the data active means activation above about 27%;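 further: cells stimulated with NPY near EC25 plus isoproterenol at EC100; 0% = vehicle plus submaximal agonist and 100% = vehicle plus saturating agonist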
# Cl transport mod = KCC2 cotransporter modulators, thallium flux, primary screen, cell-based, HEK293 KCC2, FluoZin-2 fluorescence, MLSMR. Solute carrier family 12 member 5 (Homo sapiens), Q9H2X9. AID 1456, 2008. 2.2% of 190,000 active. B-score of Tl+ flux slope (higher = more flux/activation; lower = inhibition) at 10 µM. KCC2 cells, thallium flux FluoZin-2 fluorescence;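 active means thallium flux slope and its plate-corrected score both differing from the plate sample mean at a set confidence after two filtering rounds, in either direction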;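 further: slope of fluorescence scaled to starting intensity during 10 to 20 s after thallium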
# Furin inh = human furin inhibitors, primary screen, biochemical, fluorescence intensity. AID 463115, 2010. purified furin, fluorogenic substrate cleavage. 0.061% of 220,000 active. inhibition, % at 20 µM or 30 µM; in the data active means inhibition above about 25%
# NPY-Y1 antag = NPY-Y1 receptor antagonists, primary screen, cell-based. HEK293-CNG Y1 cells, membrane potential fluorescence; NPY at EC95, then isoproterenol. 1% of 200,000 active. AID 1040, 2008. inhibition, % at 3.6 µM;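 active means inhibition above the campaign mean inhibition of all tested compounds plus 3 SD, cut at about 20% in these data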;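 further: 0% = DMSO wells given NPY plus isoproterenol and 100% = isoproterenol alone without NPY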
#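 Material: HEK293 Y1/CNG channel cell line; also added: NPY (25 nM), isoproterenol (1 µM), Ro 20-1724 (25 µM); doses: one concentration, 3.6 µM, in 0.4% DMSO; schedule: compound incubation 1 h at room temperature, readout 45 min post-stimulation; technique: membrane potential fluorescence; measure: fluorescence ratio normalized to % inhibition between controls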
# KCC2 sec1 = KCC2 modulators in sodium-free buffer, confirmation, cell-based, HEK293 KCC2, thallium flux, secondary assay. shares compounds with Cl transport mod. FluoZin2 fluorescence; stronger effect = higher value. normalised thallium flux (F/F0 slope) at 10 µM. 15% of 3,700 active. AID 1713, 2009;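 active means thallium flux slope above the same plate's solvent-only control mean plus 3 SD; inconclusive means the two replicate wells disagree; inactive means no significant difference from solvent-only control wells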
# KCC2 bumet counter = thallium flux persisting under bumetanide in KCC2 cells, confirmation, counter-screen for KCC2 modulator project, cell-based, HEK293 KCC2, FluoZin2, secondary assay 3. shares compounds with Cl transport mod. HEK293-KCC2 + bumetanide/ouabain; stronger effect = higher value. normalized thallium flux at 10 µM. 49% of 3,700 active;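 active means thallium entry rate above the same plate's blocked-transporter control wells by more than 3 SD; inconclusive means the two repeat wells disagree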;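 further: raw slope of fluorescence over initial fluorescence between 10 and 20 s after thallium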
# KCC2 secondary2 = KCC2 modulators without ouabain present, confirmation, cell-based, HEK293 KCC2, thallium flux, FluoZin2, secondary assay 2 | thallium flux FluoZin2 fluorescence; actives lie on both sides; F/F0 rise rate, 10–20 s post-thallium | AID 1715, 2009 | 23% of 3,700 active | normalized thallium flux at 10 µM | shares compounds with Cl transport mod;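 active means thallium flux slope more than 3 SD above or below the plate's solvent-only control mean, mostly below; inconclusive means the two repeat wells disagreed; inactive means no significant shift from solvent-only controls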;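 further: raw slope with 0.1% DMSO as baseline and bumetanide as block control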
# HEK293 Tl flux = thallium flux modulation in parental HEK cells, confirmation, counter-screen for KCC2 modulator project, cell-based, counterscreen 1; 46% of 3,700 active; thallium flux rate (normalised fluorescence) at 10 µM; HEK293 parental cells, thallium flux FluoZin2, ouabain; baseline-ratio fluorescence slope, 10–20 s after thallium; shares compounds with Cl transport mod;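 active means thallium flux rate significantly above the same plate's solvent-only control wells, beyond their mean plus 3 SD; inconclusive means the two replicate wells gave conflicting results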
# KCC2 ouabain = KCC2 inhibitors and activators, ouabain retest, confirmation, HEK-KCC2 cells. shares compounds with Cl transport mod. HEK293-KCC2, thallium flux FluoZin2 fluorescence; bidirectional: low = inhibitor, high = activator. raw Tl+ flux slope (below DMSO = inhibition, above = activation) at 10 µM. 48% of 3,700 active. AID 1717, 2009;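 active means thallium flux slope beyond 3 SD from same-plate DMSO control mean in most replicates, usually higher, sometimes lower; inconclusive means repeat tests gave conflicting results; inactive means no significant difference from controls in most replicates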;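 further: slope of initial-normalized fluorescence between seconds 10 and 20 after thallium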
# HEK counter2 = native HEK Tl+ uptake effects, second counter-screen – HEK cells, counterscreen 2, counter-screen for KCC2 modulator project, confirmation; shares compounds with Cl transport mod; HEK293 parental, thallium flux FluoZin-2 fluorescence slope; thallium flux slope at 10 µM; 33% of 3,700 active;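 active means thallium flux slope above the same plate's solvent-control mean plus 3 SD in both duplicate wells; inconclusive means duplicate wells that disagreed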;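 further: run without ouabain in cells lacking the KCC2 cotransporter; slope of fluorescence scaled to its starting value between 10 and 20 s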
# Active calls of the source: *; ? = inconclusive; nt = no result given.
SMILES,NPY1 pot ag,NPY-Y2 antag,NPY2 pot ag,Cl transport mod,Furin inh,NPY-Y1 antag,KCC2 sec1,KCC2 bumet counter,KCC2 secondary2,HEK293 Tl flux,KCC2 ouabain,HEK counter2
CCOC(=O)c1sc(NC(=O)CCN2C(=O)c3cccc([N+](=O)[O-])c3C2=O)c(C(=O)OCC)c1C,9,3,-10,nt,-21,-4,nt,nt,nt,nt,nt,nt
COC(=O)c1ccccc1NC(=S)NC(=O)COc1ccccc1Cl,-27,5,-20,19*,-13,3,0.023*,0.05*,?,0.012*,0.024*,0.016*
N#Cc1c(NCCN)nc(NCc2ccccc2)c2c1CCN(Cc1ccccc1)C2,11,6,1,-0.081,-10,10,nt,nt,nt,nt,nt,nt
COc1ccc(CCNC(=O)c2ccc(N(C)S(=O)(=O)c3ccccc3)cc2)cc1,-8,nt,-34,-0.91,-15,nt,nt,nt,nt,nt,nt,nt
CCCCn1c(-c2csc3ccccc23)n[nH]c1=S,-4,5,0,4.8*,-17,-4,0.0068,0.023*,?,0.02*,0.028*,0.023*
CCCn1nc(Oc2nc(NCC)nc(NC(C)C)n2)ccc1=O,27,2,-11,-4.4*,-27,-5,0.009,0.0063,0.035,0.0074,0.022,0.01
N#CC1(C#N)[C@@H](C(=O)C23CC4CC(CC(C4)C2)C3)C12CCOCC2,13,1,-9,-0.13,-8,11,nt,nt,nt,nt,nt,nt
Cc1cccc(-c2n[nH]c(=S)n2/N=C/c2cccs2)c1,-2,nt,-23,41*,-3,nt,0.019*,0.08*,0.034,0.054*,0.054*,0.016*
CC1(C)CN(c2cccc(Br)c2)C1=O,-5,nt,-4,nt,-12,0,nt,nt,nt,nt,nt,nt
CCS(=O)(=O)N1CCC(C(=O)O)CC1,2,nt,-5,-0.35,-5,4,nt,nt,nt,nt,nt,nt
CC(C)OC(=O)c1cc2c(ccn2C)n1CC(=O)N1CCC(Cc2ccccc2)CC1,3,7,-6,-5.7*,4,3,0.0064,0.0042,0.024*,?,0.014*,0.0099
COc1ccc2c(c1)C(=NN)c1cc(OC)ccc1-2,17,0,4,-1.1,-17,-9,nt,nt,nt,nt,nt,nt
C=C(C)Cn1c(=S)[nH]c2ccccc2c1=O,-6,5,2,25*,-4,6,0.014*,0.074*,0.031,0.024*,0.049*,0.014*
CC(=O)Nc1ccc(Nc2ccc3c4c(cc(=O)n3C)-c3ccccc3C(=O)c24)cc1,7,nt,6,0.48,-26,-1,nt,nt,nt,nt,nt,nt
COc1ccc(O)c(C(=O)CC(=O)c2ccc(F)cc2)c1,-11,1,-11,23*,-21,3,?,0.07*,0.035,?,0.054*,?
CC(C)(C)N(NC(=O)c1ccccc1)C(=O)c1ccc(C(=O)N(NC(=O)c2ccccc2)C(C)(C)C)cc1,-7,2,8,0.89,-21,4,nt,nt,nt,nt,nt,nt
Cc1cc(C)n(CC(=O)N/N=C/c2ccccn2)n1,1,-1,-9,0.83,-10,0,nt,nt,nt,nt,nt,nt
CC(C)Oc1cccc(-c2cc(C(=O)NC(=S)N(C)c3ccccc3C(=O)O)c3ccccc3n2)c1,7,4,0,4.4*,-9,-3,?,0.02*,0.033,0.011*,?,0.014*
COCCNC(=S)N/N=C(\C)c1ccc(Cl)c(Cl)c1,-10,nt,-11,6.6*,-20,3,?,0.032*,0.036,?,0.029*,?
Cc1ccc(CNC(=O)NC23CC4CC(CC(C4)C2)C3)cc1,-7,3,-5,0.31,-5,0,nt,nt,nt,nt,nt,nt
C/C(=N\NC(=S)NCc1ccccc1)c1cccs1,-5,nt,-5,16*,-17,7,0.0077,0.041*,0.049*,0.04*,0.042*,0.04*
CCOc1ccc2nc(NC(=O)c3ccccn3)sc2c1,18,nt,19,6.4*,-25,nt,?,0.028*,0.028,0.013*,0.03*,?
COc1ccc2[nH]c(=O)c(C(c3nnnn3CC3CCCO3)N3CCc4ccccc4C3)cc2c1 (stereo unspecified),2,7,4,-5.1*,-26,-5,0.0096,0.007,0.029,0.0071,0.03,0.0099
Cc1ccc(-c2cc(C(F)F)n3ncc(C(=O)Nc4ccc(S(=O)(=O)Nc5ccccc5C)cc4)c3n2)cc1,2,-2,-14,nt,-10,-2,nt,nt,nt,nt,nt,nt
Cc1cc(-c2n[nH]c(=S)n2/N=C/C(Cl)=C/c2ccccc2)n[nH]1,-4,4,-3,4.9*,-21,1,0.0093,0.013*,0.037,?,0.02,0.011
O=C(Cc1ccccc1)NC1(Cc2ccc(O)cc2)CCCCC1,14,nt,13,-0.011,-19,-4,nt,nt,nt,nt,nt,nt

# Screening data as filed in PubChem BioAssay.
